The values below come from ChEMBL document CHEMBL1128665, “Design, synthesis, and structure-activity relationship of novel dinucleotide analogs as agents against herpes and human immunodeficiency viruses” (J Med Chem, 1995).

A word on the Km: it is the concentration of substrate that gives half-maximal velocity.

Compound in data set [1]: Nc1ncnc2c1ncn2COCCO
The experiment in a line: (§1) Km value was determined by competitive inhibition of Adenosine deaminase. In outline: (§2)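 Deamination rates of the nucleoside or nucleotide substrates were followed with calf mucosal adenosine deaminase (EC 3.5.4.4) in buffer solution. Km and Vmax, expressed relative to ara-A, were derived from these rates.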

Compound in data set [2]: Nc1ncnc2c1ncn2COCCP(=O)(O)O
The data set is described as §1. In outline: as §2

Compound in data set [3]: Nc1ncnc2c1ncn2COCCP(=O)(O)O[C@H]1[C@H](O)[C@H](n2cnc3c(N)ncnc32)O[C@@H]1CO
The description is as §1. In outline: as §2

Compound in data set [4]: Nc1ncnc2c1ncn2[C@@H]1O[C@H](CO)[C@@H](O)[C@H]1O
The data set is described as §1. In outline: as §2

Compound in data set [5]: COC(=O)C(C)NP(=O)(CCOCn1cnc2c(N)ncnc21)O[C@H]1[C@H](O)[C@H](n2cnc3c(N)ncnc32)O[C@@H]1CO
The experiment in a line: Km value was determined by competitive inhibition of Adenosine deaminase No reaction at 1500 uM.

B1: Adenosine deaminase (Bos taurus), P56658 (protein)
chain: MAQTPAFNKPKVELHVHLDGAIKPETILYYGRKRGIALPADTPEELQNIIGMDKPLSLPEFLAKFDYYMPAIAGCREAVKRIAYEFVEMKAKDGVVYVEVRYSPHLLANSKVEPIPWNQAEGDLTPDEVVSLVNQGLQEGERDFGVKVRSILCCMRHQPSWSSEVVELCKKYREQTVVAIDLAGDETIEGSSLFPGHVKAYAEAVKSGVHRTVHAGEVGSANVVKEAVDTLKTERLGHGYHTLEDATLYNRLRQENMHFEVCPWSSYLTGAWKPDTEHPVVRFKNDQVNYSLNTDDPLIFKSTLDTDYQMTKNEMGFTEEEFKRLNINAAKSSFLPEDEKKELLDLLYKAYGMPSPASAEQCL
With B1, the Km in data set [1] was 138 µM; in data set [2], 248 µM; in data set [3] it was 166 µM; in data set [4], 45.3 µM; in data set [5] it was “No reaction”.
